Bioassay records from PubChem.
Arr AP2 block: inhibitors of human beta-arrestin and AP2 interaction. FITC-arrestin peptide / GST-AP2 beads, flow cytometry; AP2 beta2 appendage carries R879A mutation. inhibition, % at 10 µM. 340,000 tested, 0.31% active. AID 504490;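 active = inhibition above a set limit, near 3 SD of compounds lacking own fluorescence, cut at about 54% in these data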;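 also: plate controls were DMSO wells for no effect and 5 µM unlabelled arrestin peptide for full effect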
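System: GST-AP2 R879A glutathione beads | Also added: FITC-arrestin peptide, 50 nM | Times: 12 min plus 1 h, RT | Signal: Bead flow cytometry, FITC channel | Buffer or medium: PBS with 0.05% Tween 20 and 0.1% BSA | Read-out basis: Percent drop in bead-associated FITC signal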
ADAM17 inh: ADAM17 inhibition, QFRET primary screen. recombinant ADAM17, EDANS/DABCYL FRET peptide cleavage. 370,000 tested, 0.83% active. P78536. AID 720648. inhibition, % at 6.95 µM;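 active = inhibition above the mean of compounds lying between control limits plus 3 SD, set per campaign, cut at about 8.5% in these data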;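 also: 0% = DMSO-only wells as the low control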
ADAM10 inh: ADAM10 inhibition, QFRET primary screen. recombinant ADAM10, EDANS/DABCYL FRET peptide cleavage, 3 h. inhibition, % at 7 µM. 370,000 tested, 0.62% active;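 active = inhibition above a per-campaign cutoff equal to the mean of compounds falling between control-based bounds plus 3 SD, cut at about 20% in these data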;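 also: 0% = DMSO wells while the 100% control is not disclosed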
FAS-TE inh: FAS thioesterase (human) inhibition; recombinant FAS-TE, OMFH fluorogenic substrate, fluorescence endpoint; inhibition, % at 15 µM; 360,000 tested, 0.67% active; AID 602261;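 active = compounds whose normalised, plate-corrected inhibition of enzyme fluorescence in the single-dose primary screen is 50% or more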;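 also: 0% = DMSO with enzyme and 100% = substrate without enzyme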
NRP1-CendR mod: modulators of CendR peptide binding to human neuropilin-1. 360,000 tested, 0.85% active. FAM-RPARPAR peptide binding to NRP-1, fluorescence polarization. AID 602438. inhibition, % at 25 µM;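 active = inhibition or corrected inhibition above about 18%, plus a signal ratio from 0.5 to 1.5, limit read from the data, passing the limit was not always enough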
CaV13 FRET inh: Disruptors of the CACNA1D IQ motif to Ca2+-dependent inactivation inhibitor domain association, primary screening, Förster resonance energy transfer in intact living …. HEK cells, CFP/YFP FRET ICDI-IQ, plate reader, 10 min; percent FRET-ratio fall versus neutral wells. inhibition, % at 12.3 µM. 340,000 tested, 0.098% active;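 active = mean replicate inhibition of at least 30% and at least 1% of replicates passing that level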;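 also: 0% = median of the neutral control wells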
* hit, by the source's call. Only some compounds are listed: those with a hit (about 2.9% of all), similar ones and a draw of the others.

For Cc1cc(C(=O)CS(=O)(=O)c2ccc(F)cc2)cc(C)c1O the results were Arr AP2 block 67*, ADAM17 inh -3, ADAM10 inh 2, FAS-TE inh -5, NRP1-CendR mod 3 and CaV13 FRET inh -4.
`COC(=O)C1=CN(Cc2ccc(OC)c(OC)c2)C=C(C(=O)OC)C1c1cccc(F)c1` gave Arr AP2 block -14, ADAM17 inh inactive, ADAM10 inh inactive, FAS-TE inh 20, NRP1-CendR mod -7 and CaV13 FRET inh 79*.
Screening CC(=O)OC[C@@H]1CN(Cc2ccccc2)C[C@H](n2cnc3c(N(C)C(C)C)ncnc32)O1 returned ADAM17 inh 2, ADAM10 inh -4, FAS-TE inh 2, NRP1-CendR mod 3 and CaV13 FRET inh 45*.
Screening COCCNC(=O)c1c(N)[nH]c(C(=O)c2ccc(Br)cc2)c1-c1ccc(Br)cc1 returned ADAM17 inh -3, ADAM10 inh -9 and CaV13 FRET inh -16.
O=C(COC(=O)c1ccccc1SCC(=O)N1CCCC1)Nc1ccccc1C(F)(F)F was read as Arr AP2 block 7, ADAM17 inh -3, ADAM10 inh -5, FAS-TE inh -4 and NRP1-CendR mod 32*.
O=C(CCCSc1nc(-c2ccco2)cc(C(F)(F)F)n1)Nc1ccc2c(c1)OCO2 was read as Arr AP2 block -7, ADAM17 inh 5, ADAM10 inh 26*, FAS-TE inh 29, NRP1-CendR mod 3 and CaV13 FRET inh -5.
For Cn1nnnc1SCC(=O)c1ccco1 the results were Arr AP2 block -2, ADAM17 inh -5, ADAM10 inh -11, FAS-TE inh -6 and NRP1-CendR mod 19*.
Screening CN(Cc1nc(-c2ccccn2)no1)S(=O)(=O)c1ccc(Br)cc1 returned Arr AP2 block 18, ADAM17 inh -3, ADAM10 inh -16, FAS-TE inh -2, NRP1-CendR mod 28* and CaV13 FRET inh -7.
CCCOc1ccc(NC(=O)c2c(-c3ccccc3)noc2C)cc1 was read as Arr AP2 block 20, ADAM17 inh 0, ADAM10 inh -7, FAS-TE inh 6, NRP1-CendR mod -6 and CaV13 FRET inh 36*.
For CN1CCn2cnc(C(=O)N[C@@H](Cc3ccccc3)C(=O)OC(C)(C)C)c2C1=O the results were ADAM17 inh -3, ADAM10 inh -3, FAS-TE inh -5, NRP1-CendR mod 1 and CaV13 FRET inh -5.
For CCc1ccc([C@@H]2CC=C(C(=O)O)[C@H](c3ccc(C(C)(C)C)cc3)N2S(=O)(=O)c2ccc(C)cc2)cc1 the results were Arr AP2 block 13, ADAM17 inh 5, ADAM10 inh 9, FAS-TE inh 54*, NRP1-CendR mod -87 and CaV13 FRET inh -5.
Screening CCCN1CCCc2cc(CN)ccc21 returned Arr AP2 block 32, ADAM17 inh -22, ADAM10 inh -57, FAS-TE inh -9, NRP1-CendR mod 25* and CaV13 FRET inh -5.
O=C(O)C1=CC[C@@H](c2ccc(Cl)cc2)N(S(=O)(=O)c2ccc(Cl)cc2)[C@H]1c1ccc(F)cc1 was read as Arr AP2 block -1, ADAM17 inh 4, ADAM10 inh 14, FAS-TE inh 19, NRP1-CendR mod -3 and CaV13 FRET inh 39*.
Screening CC(C)(C)c1ccc(C#C[C@@H]2C=C[C@H](O)[C@@H](COC(=O)Nc3ccccc3)O2)cc1 returned ADAM17 inh 4, ADAM10 inh 8 and CaV13 FRET inh -4.
CC1(c2ccccc2)CC(C)(C)n2c(O)c(C3=NC(=S)NC3=O)c3cccc1c32 (stereo not given) was read as Arr AP2 block -4, ADAM17 inh -1, ADAM10 inh 2, FAS-TE inh 0, NRP1-CendR mod 26* and CaV13 FRET inh 0.
For CC(C)(C)OC(=O)NCCCC[C@H](NC(=O)c1[nH]cnc1C(=O)Nc1ccc(Cl)cc1)C(=O)OC(C)(C)C the results were FAS-TE inh 76* and NRP1-CendR mod -2.
Screening CCN(CC)C(=O)c1[nH]cnc1C(=O)NCc1ccc(CNC(=O)OC(C)(C)C)cc1 returned Arr AP2 block 6, ADAM17 inh 0, ADAM10 inh -6, FAS-TE inh -12, NRP1-CendR mod 23 and CaV13 FRET inh -8.
`OC[C@H]1O[C@H](c2nc(-c3nc(-c4cccc(-n5cccc5)c4)no3)cs2)C[C@@H]1O` gave ADAM17 inh 0, ADAM10 inh 2, FAS-TE inh -7, NRP1-CendR mod -8 and CaV13 FRET inh -8.
`CCC(Sc1nc(N)c(NC(=O)c2ccc(OC)cc2)c(=O)[nH]1)C(=O)O` (stereo not given) gave Arr AP2 block -3, ADAM17 inh -1, ADAM10 inh -4, FAS-TE inh -8, NRP1-CendR mod 7 and CaV13 FRET inh 67*.
COC(=O)[C@]12C[C@H](CC(=O)NCc3cccc4ccccc34)C(=O)N(Cc3ccccc3)C1=C[C@H](C1CCCC1)O[C@@H]2C was read as ADAM17 inh 1, ADAM10 inh 5 and CaV13 FRET inh -8.
`COc1ccc(-c2c(C(=O)c3ccc(Br)cc3)[nH]c(N)c2C(=O)NCCc2c[nH]c3ccccc23)cc1OC` gave ADAM17 inh 7, ADAM10 inh 12 and CaV13 FRET inh -16.
`Clc1ccccc1C1=CC(c2ccco2)n2ncnc2N1` (stereo not given) gave Arr AP2 block -3, ADAM17 inh -122, ADAM10 inh -460, FAS-TE inh -2, NRP1-CendR mod 12 and CaV13 FRET inh active.
`CC(C)Oc1cc(F)ccc1-c1cc(C(=O)NCCc2ccncc2)[nH]n1` gave ADAM17 inh -1, ADAM10 inh 0, FAS-TE inh -7, NRP1-CendR mod 0 and CaV13 FRET inh -10.
Screening Cc1ccc(C)c(NC(=O)C(=O)NCCCN2CCOCC2)c1 returned Arr AP2 block 8, ADAM17 inh -3, ADAM10 inh 3, FAS-TE inh -5, NRP1-CendR mod 33* and CaV13 FRET inh -6.
For O=S1(=O)CCSC[C@@H](CNCc2ccco2)N1 the results were ADAM17 inh -7, ADAM10 inh -15 and CaV13 FRET inh -5.
`CCC(=O)N1CCC1(C)C(=O)Nc1ccc2c(c1)CCN2C(C)=O` (stereo not given) gave ADAM17 inh -5, ADAM10 inh -3, FAS-TE inh -8, NRP1-CendR mod -4 and CaV13 FRET inh -5.
CCOc1ccc(NC(=O)c2cn(-c3ccc(OCC)cc3)c(=O)c3cc(OC)c(OC)cc23)cc1 was read as Arr AP2 block 6, ADAM17 inh -2, ADAM10 inh -7, FAS-TE inh 11, NRP1-CendR mod 0 and CaV13 FRET inh -3.
For COC(=O)C12C=C3CC(c4ccc(C(F)(F)F)cc4)=C3C(=O)N1Cc1[nH]c3ccccc3c1C2 (stereo not given) the results were ADAM17 inh -12 and ADAM10 inh -49.
